PKD1 inh: inhibitors of human PKD1 kinase, biochemical, fluorescence polarization; inhibition, % (no concentration beside the values); PKD1 kinase fluorescence polarization assay; AID 797, 2007; 200,000 tested, 0.056% active; in the data active = inhibition above about 50%
Redox H2O2 prof: compounds producing H2O2 with reducing agent – biochemical, NIH compound library profiling, artefact control for MLSCN library redox annotation, primary screen; 200,000 tested, 0.03% active; DTT-dependent redox cycling H2O2, phenol red/HRP absorbance; 100% = 100 µM peroxide control, 0% = buffer; activation, % at 10 µM;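 active = activation of at least 50% relative to the plate's high and low controls in the primary single-dose screen; inactive = activation below 50%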;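 also: compound incubated with DTT at 0.8 mM final as the reducing agent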
Arbovirus anti: antivirals against arbovirus infection, primary screen, cell-based, full library, 10K replicate subset. AID 1251, 2008. arbovirus infection cell-based antiviral screen. 200,000 tested, 0.37% active. inhibition, % at 10 µM; in the data active = inhibition above about 30%
RBBP9 inhibitor: human RBBP9 inhibitors, primary screen, biochemical, fluorescence polarization, FP-Rh probe, HTS. 220,000 tested, 0.2% active. Serine hydrolase RBBP9 (Homo sapiens), O75884. inhibition, % at 7.94 µM. recombinant RBBP9;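 active = inhibition above the campaign mean of all tested compounds plus 3 SD, cut at about 14% in these data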;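 also: plate controls were DMSO wells with RBBP9 for no effect and wells lacking RBBP9 protein for full effect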
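Assay system: recombinant human RBBP9; Reagent: Serine-hydrolase probe FP-Rh, 375 nM pre-mixing; Doses: 7.94 µM single dose, 0.794% DMSO; Incubation: 30 min then 45 min, 25 °C; Detection: fluorescence polarization (mP), excitation 525 nm, emission 598 nm; Evaluation: percent inhibition from mP, scaled between DMSO and no-protein wells.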
Wee1 stabilizer: Wee1 degradation inhibitors, primary screen, cell-based, HeLa, Wee1K328M-luciferase, luminescence. AID 1321, 2008. 220,000 tested, 1.2% active. HeLa Luc-Wee1K328M stability; 100% = proteasome inhibitor MG132 effect. reporter increase, % at 5 µM;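 active = activation above the mean of all tested compounds plus 3 SD, set per screening run, cut at about 8.8% in these data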;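 also: cells exposed to compound for 20 h before luminescence read; 0% = DMSO alone and 100% = MG132 at 30 µM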
p97 ATPase inh: inhibitors of human p97 ATPase, primary screen, biochemical. AID 1481, 2009. 220,000 tested, 0.42% active. recombinant p97 ATPase, Kinase-Glo ATP luminescence, 3 h. inhibition, % at 8 µM; in the data active = inhibition above about 15%;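 also: 0% = DMSO vehicle and 100% = wells lacking enzyme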
An asterisk follows results filed as active; · = not tested or not shown. This is a sample that favours compounds with a hit; in the whole collection about 2.2% have one here.

SMILES | PKD1 inh | Redox H2O2 prof | Arbovirus anti | RBBP9 inhibitor | Wee1 stabilizer | p97 ATPase inh
COc1ccccc1/C=N/NC(=O)c1ccc(CN2C(=O)c3cccc4cccc2c34)cc1 | · | · | · | -15 | 9.0* | 1
CCN(CC)c1ccc(NC(=O)COc2ccccc2C)cc1S(=O)(=O)Nc1ccccc1OC | 6 | 2 | -5 | -14 | -1 | 9
O=C(N=C1SCC(=O)N1c1ccccc1)c1ccco1 | -18 | 0 | 3 | -2 | -1 | 2
N#CCCN(Cc1cccnc1)C(=S)Nc1ccc(OC(F)F)cc1 | -4 | 0 | 31* | 10 | 1 | 6
COc1ccc2nc(NC(=O)CS(=O)(=O)Cc3ccccc3)sc2c1 | -5 | -2 | 7 | -11 | -4 | -5
Cc1c(Cl)cccc1NS(=O)(=O)c1ccc2c(c1)C1C=CCC1C(c1ccc(C(=O)O)cc1)N2 (stereo unspecified) | 0 | 0 | -4 | 5 | 3 | 36*
CCCn1c(=O)c(C(=O)OCC)c(O)c2cc(Br)ccc21 | -1 | -1 | 19 | -6 | 2 | 2
CCOc1ccc(NC(=O)c2ccc(S(=O)(=O)N(C)C)cc2)cc1 | 6 | 0 | 2 | -7 | 2 | -1
CC(C)CCN1C(=O)c2ccc(C(=O)NCC3CCCO3)cc2C1=O (stereo unspecified) | -14 | 0 | -1 | 5 | 9.6* | 0
Cc1cc(C)c(S(=O)(=O)N2CCCCC2C(=O)O)c(C)c1 (stereo unspecified) | 0 | 0 | 0 | -6 | 0 | 2
Cc1[nH]n2c(=O)cc(C(C)(C)C)nc2c1-c1ccccc1 | 4 | 0 | -24 | 2 | 9.1* | 1
O=C(N/N=C/c1ccco1)c1ccncc1 | -5 | 4 | -2 | 4 | 15* | 5
CC(C)(C)C(=O)/C=C/c1ccc(Oc2ccccc2)cc1 | · | · | · | -2 | -3 | -4
COCCNC(=O)C12CC3CC(C1)CC(c1ccccc1)(C3)C2 | 0 | 0 | 3 | -14 | 11* | -4
Cc1noc(/C=C/c2cccs2)c1S(=O)(=O)N1CCC(C(=O)NCCCN2CCCC(C)C2)CC1 (stereo unspecified) | 0 | -1 | -11 | 5 | 9.2* | 0
COc1cc(/C=C/C(=O)Nc2nnc(C(C)(C)C)s2)cc(OC)c1OC | -9 | 0 | 31* | -12 | 1 | -5
CCOC(=O)c1ccc(NC(=O)Cn2nnc(-c3ccccc3)n2)cc1 | 0 | -4 | 39* | -6 | 6 | -8
CCOc1ccc(/C=C/C(=O)c2ccccc2)cc1 | · | · | · | -5 | 6 | 3
NC(=S)N(c1ccccc1)c1ccccc1 | -5 | 0 | 5 | -10 | 9.6* | 5
Cc1cc(C)n2nc(CC(=O)NCc3ccccc3Cl)nc2n1 | -5 | 0 | -4 | -4 | 0 | 4
Cc1ccc2nc(NC(=O)COC(=O)c3ccccn3)sc2c1 | 14 | 0 | 7 | -4 | 9.3* | 0
Cc1ccc(-c2nnc(NCc3nc4ccccc4[nH]3)c3ccccc23)cc1S(=O)(=O)N(C)C | 1 | 0 | -6 | -5 | -4 | 10
COc1ccc(C(=S)N2CCN(c3cccc(Cl)c3)CC2)cc1 | · | · | · | -1 | 1 | 4
Cc1csc2c(=O)sc(NC(=O)c3ccc(F)cc3)nc12 | · | · | · | 1 | -1 | 11
Cc1cc2oc(=O)cc(CN3CCCCC3C)c2c(C)c1Cl (stereo unspecified) | 2 | -3 | 8 | -2 | -1 | 1
SMILES | PKD1 inh | Redox H2O2 prof | Arbovirus anti | RBBP9 inhibitor | Wee1 stabilizer | p97 ATPase inh
Cc1ccc(N=C2SC(C(=O)Nc3ccc(OC(F)(F)F)cc3)C(N)=C2C(=O)Nc2c(C)cc(C)cc2C)cc1 (stereo unspecified) | -10 | 1 | -35 | -47 | 11* | 9
COc1ccc2nc(N3C(=O)CC(Cc4ccc(Cl)cc4)C3=O)sc2c1 (stereo unspecified) | -8 | -7 | 28 | -6 | -2 | 0
Fc1ccccc1Oc1nc(-c2ccncc2)nc2ccccc12 | · | · | · | -8 | 8.9* | -2
Cc1ccc(/C=N/NC(=O)CCn2nc(C)cc2C)c(C)c1 | 2 | 0 | -13 | 0 | 0 | 1
CCOc1c(Cl)cc(CNCc2ccccn2)cc1OC | -4 | 4 | 0 | -6 | 9.0* | 0
COC(=O)c1nn(-c2ccccc2)c(Sc2ccc(Cl)cc2)c1/C=N/O | 0 | -3 | 4 | -13 | 3 | -5
Cc1ccc2nc(-c3ccsc3)c(NC3CCCC3)n2c1 | -4 | -1 | -3 | -2 | 10* | -2
O=C(NNC1=NCCN1Cc1ccccc1)c1cccc(C(F)(F)F)c1 | · | · | · | -3 | 11* | -5
COc1ccccc1/C=C(\NC(=O)c1ccc(OC)c(OC)c1)C(=O)Nc1cc([N+](=O)[O-])ccc1C | -1 | 0 | -18 | -8 | 10* | 4
CC(=O)Nc1ccc(OC(F)(F)C(F)C(F)(F)F)c(NC(C)=O)c1 (stereo unspecified) | -3 | 0 | 8 | -5 | 0 | -1
O=C(Nc1c(C(=O)O)oc2ccc(Br)cc12)c1ccccc1 | 1 | -1 | 4 | -14 | 13* | 6
COc1ccccc1N(CC(=O)NC(C)C)S(=O)(=O)c1cccs1 | -9 | 0 | 2 | -4 | 2 | -2
Cc1cc(N)ccc1N1CCCC1 | -14 | 2 | -10 | 13 | -2 | 17*
CCSC1=NSC2=NC(=O)/C(=C\c3coc4ccccc4c3=O)C(=N)N12 | -13 | 0 | 31* | -6 | -1 | 4
COc1ccc2nc(N3C(=O)CC(Cc4cc(C)cc(C)c4)C3=O)sc2c1 (stereo unspecified) | 4 | 1 | 39* | -4 | -1 | -4
Cn1cccc1Cc1nnc(SCC(=O)N2CCOCC2)n1-c1ccc(F)cc1 | -8 | 0 | 4 | -3 | -2 | 1
CC(C)c1ccc(-c2csc(NC(=O)c3cccs3)c2C(=O)O)cc1 | 1 | 0 | 41* | -8 | -1 | -6
O=C(Nc1ccc(-c2nc3ccccc3o2)cc1)c1cccnc1 | -1 | 2 | 12 | -4 | 11* | 2
CSc1ccc(S(=O)(=O)Nc2ccc(S(=O)(=O)Nc3ccc(C)cc3)cc2)cc1 | 6 | 0 | -32 | -4 | 5 | -2
